Consider 34 molecules from ChEMBL document CHEMBL1126078, “Benzodiazepine receptor affinity and interaction of some N-(indol-3-ylglyoxylyl)amine derivatives” (J Med Chem, 1992).

The term Ki denotes the dissociation constant of the complex between target and ligand, obtained from inhibition or displacement. Read a high Ki as a looser hold on the target. As a reminder, the inhibition is how much of the control response was suppressed. Low values mean a weak effect, high ones a strong effect. The term ED50 denotes the dose at which the effect has come halfway, by size or by number of responders.

Experiment [1] concerns the target T1, GABA-A receptor; anion channel (Bos taurus) (UniProt P10063+P08220+P20237+P08219+P10064+P22300). The experiment can be described thus: Relative binding to GABA-A receptor in the presence and absence of GABA (GABA shift), Ki(-GABA)/Ki(+GABA). The class given is protein-complex assay. The method in brief:
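Same [3H]flunitrazepam (0.2 nM, 0 °C, 90 min) binding with GABA-depleted washed bovine cortical membranes. IC50 from log-probit analysis of 6–8 concentrations in triplicate, measured with and without 10 μM GABA; Ki by Cheng–Prusoff (Kd 1.8 nM). Ratio = Ki without GABA / Ki with GABA; Ki means ± SEM of three determinations.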

Experiment [2] addresses GABA-A receptor; anion channel. The experiment in a line: (§1) In vitro inhibition of [3H]flunitrazepam binding to GABA-A benzodiazepine receptor of bovine cerebral cortical membranes at 10 uM. On the set-up: species or system Bos taurus. In a few lines:
(§2)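 Bovine cortex membranes (sucrose homogenate, 50 000g pellet, frozen and washed to remove endogenous GABA) in 50 mM Tris-HCl pH 7.4; 0.4 mg protein incubated 90 min at 0 °C with 0.2 nM [3H]flunitrazepam, filtered, counted. Nonspecific binding with 10 μM diazepam. Single test concentration 10 μM, or 1 μM where insoluble; mean ± SEM of five determinations.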

Experiment [3] deals with T1, GABA-A receptor; anion channel (Bos taurus). The experiment can be described thus: In vitro inhibition of specific binding of [3H]flunitrazepam to benzodiazepine receptor in bovine cerebral cortex membrane at a concentration of 10 uM. The format is cell membranes. In a few lines:
as §2

The subject of experiment [4] is Mus musculus. The experiment in a line: Anticonvulsant activity in mice on ip dose before 80 mg/kg of PTZ (NE=no effect). The class given is functional, organism-based. On the set-up: dose 80 mg/kg. The method in brief:
(§3)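 Groups of 10 mice given graded doses ip (0.1 mL) suspended in 1% carboxymethylcellulose vehicle, or vehicle alone; PTZ given 30 min later at 80 mg/kg (anticonvulsant test) or 40 mg/kg subconvulsant (proconvulsant test). Proconvulsant value: dose inducing convulsions in 50% of mice. Highest dose tested 250 mg/kg.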

In experiment [5] the test system is Mus musculus. The experiment in a line: In vivo ip dose to antagonize Diazepam (2.5 mg/kg) anticonvulsant effect in mice treated with 80 mg/kg PTZ. The format is functional. The settings on record: route intraperitoneal. In a few lines: (§4)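 Groups of 10 mice received diazepam 2.5 mg/kg ip, then 10 min later graded ip doses of compound or vehicle; PTZ 80 mg/kg given 15 min after compound. Value: dose antagonizing diazepam's anticonvulsant effect in 50% of mice. Highest dose tested 250 mg/kg.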

In experiment [6] the test system is Mus musculus. The experiment can be described thus: In vivo ip dose to induce convulsions in mice treated with subconvulsant PTZ (40 mg/kg). The format is functional. In a few lines:
as §3

Experiment [7] deals with T1, GABA-A receptor; anion channel (Bos taurus). Described as §1. In a few lines:
as §2

In experiment [8] the test system is Mus musculus. The experiment can be described thus: In vivo ip dose to antagonize Diazepam (2.5 mg/kg) anticonvulsant effect in mice treated with 80 mg/kg PTZ (NE=no effect). The class given is functional, organism-based. On the set-up: dose 80 mg/kg. In a few lines:
as §4

The test system of experiment [9] is Mus musculus. The experiment in a line: In vivo ip dose to induce convulsions in mice treated with subconvulsant PTZ (40 mg/kg) (NE=no effect). The format is functional, organism-based. In a few lines:
as §3

Experiment [10] concerns the target T1, GABA-A receptor; anion channel (Bos taurus). The experiment in a line: In vitro inhibition of [3H]flunitrazepam binding to GABA-A benzodiazepine receptor of bovine cerebral cortical membranes at 1 uM. The method in brief:
as §2

Calls of active or inactive are those of the source. The calls are words filed in the database; no cut-off is given here.

Turning to `CCOC(=O)c1ncn2c1CN(C)C(=O)c1cc(F)ccc1-2` [FLUMAZENIL], the Ratio in experiment [1] came to 1. This molecule also returned an inhibition constant (Ki) in experiment [2] of 0.38 nM.
Take `COc1ccc(CCNC(=O)C(=O)c2cn(C)c3ccccc23)cc1OC`: in experiment [3], the inhibition turned out to be 51%.
Take `Cn1cc(C(=O)C(=O)NCCc2c[nH]c3ccccc23)c2ccccc21`: the inhibition in [3] is 39%.
The same measure, in the same setting: then `COc1cccc(CCNC(=O)C(=O)c2c[nH]c3ccc([N+](=O)[O-])cc23)c1`, with 25%; and `Cn1cc(C(=O)C(=O)NCCc2ccccc2)c2ccccc21`, with 42%.
Take `O=C(NCCc1ccc(Cl)cc1)C(=O)c1c[nH]c2ccccc12`: the Ratio in [1] is 1.2. Also, in [2], the inhibitory constant (Ki) was 340 nM.
In experiment [3], `O=C(NCCc1ccc(Cl)cc1)C(=O)c1c[nH]c2ccc([N+](=O)[O-])cc12` displayed an inhibition of 0%.
Turning to `COc1ccc(CCNC(=O)C(=O)c2c[nH]c3ccccc23)cc1OC`, the inhibition in experiment [3] is 96%. Also, the Ratio in [1] was 1.3. In experiment [2], this molecule gave an inhibition constant (Ki) of 510 nM.
In experiment [3], `O=C(NCCc1ccc(Cl)cc1)C(=O)c1c[nH]c2ccc(Cl)cc12` displayed an inhibition of 4%.
Molecule `O=C(NCCc1c[nH]c2ccccc12)C(=O)c1c[nH]c2ccc([N+](=O)[O-])cc12` displayed an inhibition in experiment [3] of 90%. In addition, the Ratio in experiment [1] is 0.65. The molecule further had a Ki in experiment [2] of 350 nM.
In the case of `O=C(NCCc1ccc(O)cc1)C(=O)c1c[nH]c2ccc(Cl)cc12`, in experiment [3], the inhibition was found to be 83%. For the same molecule, in experiment [1], the Ratio was found to be 0.8. This molecule came in with a Ki in experiment [2] of 2200 nM.
Take `O=C(NCCc1ccc(O)cc1)C(=O)c1c[nH]c2ccc([N+](=O)[O-])cc12`: the result in experiment [4] was inactive. In addition, the inhibition in experiment [3] was 100%. Further, the ED50 was determined as 50 mg/kg in [5] and 75 mg/kg in experiment [6]. Moreover, in [1], the Ratio is 0.7. The affinity in experiment [2] corresponds to a Ki of 350 nM.
As to `Cn1cc(C(=O)C(=O)NCCc2ccc(O)c(O)c2)c2ccccc21`, the inhibition in experiment [7] was determined as 17%.
In experiment [3], `Cn1cc(C(=O)C(=O)NCCc2ccc(O)cc2)c2ccccc21` gave an inhibition of 58%.
`O=C(NCCc1ccc(O)c(O)c1)C(=O)c1c[nH]c2ccc(Cl)cc12` came in with an inhibition in experiment [7] of 90%. Further, the Ratio in [1] was 0.52. The inhibition constant (Ki) in experiment [2] was found to be 1000 nM.
On to `O=C(NCCc1c[nH]c2ccccc12)C(=O)c1c[nH]c2ccccc12`, for which, in experiment [3], the inhibition turned out to be 83%. In [1], the Ratio is 1. The molecule further showed an inhibition constant (Ki) in [2] of 1500 nM.
For `O=C(NCCc1ccc(O)cc1)C(=O)c1c[nH]c2ccc(Br)cc12`, in that order: 75%, 0.8 and 2300 nM.
On to `COc1ccc(CCNC(=O)C(=O)c2cn(C)c3ccccc23)cc1`, for which the inhibition in experiment [3] is 67%.
In the case of `COc1ccc(CCNC(=O)C(=O)c2c[nH]c3ccc(Cl)cc23)cc1OC`, the inhibition in [3] was 94%. Further, the Ratio in experiment [1] turned out to be 1.3. The affinity in experiment [2] corresponds to a Ki of 700 nM.
Take `O=C(NCCc1ccc(O)c(O)c1)C(=O)c1c[nH]c2ccc([N+](=O)[O-])cc12`: the outcome in [4] was inactive. The results for the ED50 in [5] and in experiment [6] were 75 mg/kg and 100 mg/kg, respectively. For the same molecule, the inhibition in experiment [7] turned out to be 100%. The Ratio in experiment [1] amounted to 0.64. For the same molecule, the Ki in [2] was 280 nM.
Take `O=C(NCCc1ccccc1)C(=O)c1c[nH]c2ccccc12`: the result in [4] was inactive. In addition, in experiment [3], the inhibition was found to be 94%. Moreover, the ED50 result in [8] and in experiment [9] was “inactive” throughout. In experiment [1], the Ratio stood at 1.3. The molecule further showed an inhibition constant (Ki) in [2] of 380 nM.
Consider `COc1ccc(CCNC(=O)C(=O)c2c[nH]c3ccccc23)cc1`, for which, in experiment [4], the result was inactive. Moreover, the inhibition in [3] is 97%. The ED50 result in [8] and in experiment [9] was “inactive” in each case. Further, the Ratio in experiment [1] was found to be 1.3. The same molecule returned a Ki in [2] of 90 nM.
As for `O=C(NCCc1ccccc1)C(=O)c1c[nH]c2ccc(Cl)cc12`, the inhibition in experiment [3] amounted to 25%.
Turning to `O=C(NCCc1ccc(O)c(O)c1)C(=O)c1c[nH]c2ccccc12`, the inhibition in experiment [7] is 68%. The Ratio in experiment [1] was 0.92. This molecule also showed a Ki in experiment [2] of 4200 nM.
As for `CN1C(=O)CN=C(c2ccccc2)c2cc(Cl)ccc21` [DIAZEPAM], the Ratio in [1] worked out at 1.7. In experiment [2], this molecule gave a Ki of 10 nM.
In [10], `O=C(NCCc1ccccc1)C(=O)c1c[nH]c2ccc([N+](=O)[O-])cc12` had an inhibition of 39%.
Regarding `Cn1cc(C(=O)C(=O)NCCc2ccc(Cl)cc2)c2ccccc21`, the inhibition in experiment [7] was found to be 25%.
Consider `COc1ccc(CCNC(=O)C(=O)c2c[nH]c3ccc([N+](=O)[O-])cc23)cc1OC`, for which, in [1], the Ratio was determined as 1.
Regarding `COc1ccc(CCNC(=O)C(=O)c2c[nH]c3ccc([N+](=O)[O-])cc23)cc1`, the inhibition in experiment [3] was determined as 32%.
Molecule `COc1cccc(CCNC(=O)C(=O)c2c[nH]c3ccccc23)c1` returned an inhibition in experiment [3] of 97%. Also, the Ratio in experiment [1] amounted to 1.2. In addition, the Ki in experiment [2] stood at 85 nM.
Consider `O=C(NCCc1ccc(O)c(O)c1)C(=O)c1c[nH]c2ccc(Br)cc12`, for which the inhibition in experiment [7] came to 85%. The Ratio in [1] worked out at 0.7. In experiment [2], the Ki was found to be 1200 nM.
In the case of `O=C(NCCc1c[nH]c2ccccc12)C(=O)c1c[nH]c2ccc(Cl)cc12`, the inhibition in experiment [3] was 70%.
For the molecule `O=C(NCCc1ccc(O)cc1)C(=O)c1c[nH]c2ccccc12`, the inhibition in experiment [3] is 82%. For the same molecule, the Ratio in experiment [1] was determined as 0.7. For the same molecule, in experiment [2], affinity was put at a Ki of 2400 nM.
In experiment [3], `O=C(NCCc1c[nH]c2ccccc12)C(=O)c1c[nH]c2ccc(Br)cc12` gave an inhibition of 62%.
